Data reported in ChEMBL document CHEMBL1126083, “Novel functional M1 selective muscarinic agonists. Synthesis and structure-activity relationships of 3-(1,2,5-thiadiazolyl)-1,2,5,6-tetrahydro-1-methylpyridines ” (J Med Chem, 1992).
Values belong to the compound of their own block, whether it stands above or below them.

Tests used:
Cavia porcellus [1] = species on record: Cavia porcellus; assay: In vitro inhibition of maximum force of contraction in guinea pig atria.; format: functional
Cavia porcellus [2] = species on record: Cavia porcellus; assay: In vitro inhibition of force of contraction in guinea pig atria.; format: functional
[3] = biological target: T1, Muscarinic acetylcholine receptor M1 (Rattus norvegicus, UniProt P08482); assay: In vitro binding affinity against muscarinic acetylcholine receptor M1 from rat hippocampus, using [3H]pirenzepine (Pz) as radioligand; format: tissue-based
T1 sequence (P08482 whole entry): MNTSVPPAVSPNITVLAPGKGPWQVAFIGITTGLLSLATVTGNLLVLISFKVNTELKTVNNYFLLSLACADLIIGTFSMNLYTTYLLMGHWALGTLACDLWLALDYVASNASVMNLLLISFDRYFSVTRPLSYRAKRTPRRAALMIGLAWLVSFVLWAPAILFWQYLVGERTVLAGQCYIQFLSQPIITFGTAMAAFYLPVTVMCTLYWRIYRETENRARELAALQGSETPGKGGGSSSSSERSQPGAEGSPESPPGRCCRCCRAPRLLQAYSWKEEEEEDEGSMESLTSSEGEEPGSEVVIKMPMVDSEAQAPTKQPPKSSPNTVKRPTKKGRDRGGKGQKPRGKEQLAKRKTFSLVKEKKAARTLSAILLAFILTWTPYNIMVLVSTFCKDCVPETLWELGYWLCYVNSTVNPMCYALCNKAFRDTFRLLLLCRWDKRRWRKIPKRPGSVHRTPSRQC

Oryctolagus cuniculus [4] = species on record: Oryctolagus cuniculus; assay: In vitro inhibition of maximum twitch height in electrically stimulated rabbit vas deferens.; format: functional
In short: (§1)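 Vasa deferentia taken from rabbits under pentobarbital (60 mg/kg i.v.), held at 0.75 g tension and equilibrated ≥30 min. Field-stimulated at 0.5 ms, 40 V, 0.05 Hz. Cumulative concentration–effect curves run on prostatic and epididymal tissues, 3–5 preparations per concentration.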

[5] = biological target: T1, Muscarinic acetylcholine receptor M1; assay: In vitro binding affinity against muscarinic acetylcholine receptor M1 from rat cerebral cortex, using [3H]oxotremorine-M (Oxo-M) as radioligand
Oryctolagus cuniculus [6] = species on record: Oryctolagus cuniculus; assay: In vitro inhibition of twitch height in electrically stimulated rabbit vas deferens; format: functional; in short: as §1
[7] = biological target: T1, Muscarinic acetylcholine receptor M1; assay: In vitro binding affinity against Muscarinic acetylcholine receptor M1 from rat hippocampus, using [3H]oxotremorine-M (Oxo-M) as radioligand.; format: tissue-based; conditions: in the assay text read “cerebral cortex” for “hippocampus”
In short: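 Rat cortex (fresh, male Wistar) homogenized in 20 mM Hepes pH 7.4, spun 15 min at 4000g, and washed three times. Homogenate incubated with [3H]Oxo-M (1.0 nM final) for 30 min at 25 °C. […] Filtered and counted by scintillation. IC50 from at least four concentrations in triplicate, fitted by the Hill equation.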

[8] = biological target: T1, Muscarinic acetylcholine receptor M1; assay: In vitro binding affinity against Muscarinic acetylcholine receptor M1 from rat hippocampus, using [3H]pirenzepine (Pz) as radioligand.; format: tissue-based

SMILES: C[N+](C)(C)CC#CCOC(=O)Nc1cccc(Cl)c1.[Cl-]
Inhibition (Cavia porcellus [1]): 0%
IC30 (Cavia porcellus [2]): > 100000 nM
IC50 [3]: 955 nM
Inhibition (Oryctolagus cuniculus [4]): 91%
IC50 (Oryctolagus cuniculus [6]): 659 nM
IC50 [5]: 355 nM

SMILES: CCSc1nsnc1C1=CCCN(C)C1.O=C(O)C(=O)O
Inhibition (Cavia porcellus [1]): 100%
IC30 (Cavia porcellus [2]): 70 nM
IC50 [3]: 18 nM
Inhibition (Oryctolagus cuniculus [4]): 71%
IC50 (Oryctolagus cuniculus [6]): 22 nM
IC50 [5]: 1.9 nM

SMILES: CCCCCCS(=O)(=O)c1nsnc1C1=CCCN(C)C1
Inhibition (Cavia porcellus [1]): 76%
IC30 (Cavia porcellus [2]): 5500 nM
IC50 [3]: 62 nM
Inhibition (Oryctolagus cuniculus [4]): 73%
IC50 (Oryctolagus cuniculus [6]): 43 nM
IC50 [5]: 29 nM

SMILES: CCCCCCCOc1nsnc1C1=CCCN(C)C1.O=C(O)C(=O)O
Inhibition (Cavia porcellus [1]): 100%
IC30 (Cavia porcellus [2]): 3900 nM

SMILES: CCCCCCNc1nsnc1C1=CCCN(C)C1
Inhibition (Cavia porcellus [1]): 84%
IC30 (Cavia porcellus [2]): 13000 nM
IC50 [3]: 105 nM
Inhibition (Oryctolagus cuniculus [4]): 65%
IC50 (Oryctolagus cuniculus [6]): 3000 nM
IC50 [5]: 60 nM

SMILES: CSc1nsnc1C1=CCCN(C)C1.O=C(O)C(=O)O
Inhibition (Cavia porcellus [1]): 100%
IC30 (Cavia porcellus [2]): 300 nM
IC50 [3]: 43 nM
Inhibition (Oryctolagus cuniculus [4]): 70%
IC50 (Oryctolagus cuniculus [6]): 3 nM
IC50 [5]: 2.3 nM

SMILES: CCCCCCCCc1nsnc1C1=CCCN(C)C1.O=C(O)C(=O)O
Inhibition (Cavia porcellus [1]): 14%
IC30 (Cavia porcellus [2]): > 75000 nM
IC50 [7]: 428 nM
IC50 [8]: 56 nM
Inhibition (Oryctolagus cuniculus [4]): 26%

SMILES: COC(=O)C1=CCCN(C)C1 [ARECOLINE]
Inhibition (Cavia porcellus [1]): 100%
IC30 (Cavia porcellus [2]): 600 nM

SMILES: CN1CCC=C(c2cnsn2)C1
Inhibition (Cavia porcellus [1]): 100%
IC30 (Cavia porcellus [2]): 10 nM
IC50 [3]: 145 nM
Inhibition (Oryctolagus cuniculus [4]): 59%
IC50 (Oryctolagus cuniculus [6]): 26 nM
IC50 [5]: 2 nM

SMILES: CCCCCOc1nsnc1C1=CCCN(C)C1.O=C(O)C(=O)O
Inhibition (Cavia porcellus [1]): 43%
IC30 (Cavia porcellus [2]): 2800 nM

SMILES: CCCCCCCc1nsnc1C1=CCCN(C)C1.O=C(O)C(=O)O
Inhibition (Cavia porcellus [1]): 78%
IC30 (Cavia porcellus [2]): 5400 nM

SMILES: CN1CCC=C(c2nsnc2Cl)C1
Inhibition (Cavia porcellus [1]): 67%
IC30 (Cavia porcellus [2]): 29400 nM

SMILES: CCCCCC[S+]([O-])c1nsnc1C1=CCCN(C)C1 (centres undefined)
Inhibition (Cavia porcellus [1]): 45%
IC30 (Cavia porcellus [2]): 25000 nM
IC50 [3]: 860 nM
Inhibition (Oryctolagus cuniculus [4]): 80%
IC50 (Oryctolagus cuniculus [6]): 48 nM
IC50 [5]: 109 nM

SMILES: CCCCOc1nsnc1C1=CCCN(C)C1.O=C(O)C(=O)O
Inhibition (Cavia porcellus [1]): 71%
IC30 (Cavia porcellus [2]): 200 nM

SMILES: CCCCCCOc1nsnc1C1=CCCN(C)C1.O=C(O)C(=O)O
Inhibition (Cavia porcellus [1]): 20%
IC30 (Cavia porcellus [2]): > 27000 nM

SMILES: CCCCCCCSc1nsnc1C1=CCCN(C)C1.O=C(O)C(=O)O
Inhibition (Cavia porcellus [1]): 40%
IC30 (Cavia porcellus [2]): 7500 nM
IC50 [3]: 12 nM
Inhibition (Oryctolagus cuniculus [4]): 63%
IC50 (Oryctolagus cuniculus [6]): 108 nM
IC50 [5]: 3 nM

SMILES: CCCCCSc1nsnc1C1=CCCN(C)C1.O=C(O)C(=O)O
Inhibition (Cavia porcellus [1]): 33%
IC30 (Cavia porcellus [2]): 5400 nM

SMILES: CCCCCCCCSc1nsnc1C1=CCCN(C)C1.O=C(O)C(=O)O
Inhibition (Cavia porcellus [1]): 5%
IC30 (Cavia porcellus [2]): > 72000 nM
IC50 [7]: 140 nM
IC50 [8]: 49 nM
Inhibition (Oryctolagus cuniculus [4]): 42%

Second part, led by results:

IC50 [3]: 4 nM
IC50 [5]: 0.9 nM
SMILES: CCCSc1nsnc1C1=CCCN(C)C1.O=C(O)C(=O)O
Inhibition (Cavia porcellus [1]): 100%
IC30 (Cavia porcellus [2]): 50 nM
Inhibition (Oryctolagus cuniculus [4]): 42%

IC50 [3]: 6.9 nM
IC50 (Oryctolagus cuniculus [6]): 7 nM
IC50 [5]: 7 nM
SMILES: CCCCC(C)Oc1nsnc1C1=CCCN(C)C1.O=C(O)/C=C/C(=O)O (centres undefined)
Inhibition (Cavia porcellus [1]): 15%
IC30 (Cavia porcellus [2]): > 25000 nM
Inhibition (Oryctolagus cuniculus [4]): 79%

IC50 [7]: 80 nM
IC50 [8]: 84 nM
SMILES: CCCc1nsnc1C1=CCCN(C)C1.O=C(O)C(=O)O
Inhibition (Cavia porcellus [1]): 7%
IC30 (Cavia porcellus [2]): > 75000 nM
Inhibition (Oryctolagus cuniculus [4]): 13%

IC50 [7]: 6.5 nM
IC50 [8]: 5 nM
IC50 (Oryctolagus cuniculus [6]): 0.001 nM
SMILES: CCCCCCSc1nsnc1C1=CCCN(C)C1.O=C(O)C(=O)O
Inhibition (Cavia porcellus [1]): 56%
IC30 (Cavia porcellus [2]): 9700 nM
Inhibition (Oryctolagus cuniculus [4]): 92%

IC50 [3]: 1.3 nM
IC50 (Oryctolagus cuniculus [6]): 0.003 nM
IC50 [5]: 1.7 nM
SMILES: CCCCSc1nsnc1C1=CCCN(C)C1.O=C(O)C(=O)O
Inhibition (Cavia porcellus [1]): 45%
IC30 (Cavia porcellus [2]): 100 nM
Inhibition (Oryctolagus cuniculus [4]): 83%

IC50 [3]: 48 nM
IC50 [5]: 5.7 nM
SMILES: CCOc1nsnc1C1=CCCN(C)C1.O=C(O)C(=O)O
Inhibition (Cavia porcellus [1]): 0%
IC30 (Cavia porcellus [2]): > 75000 nM
Inhibition (Oryctolagus cuniculus [4]): 43%

IC50 [3]: 18 nM
IC50 [5]: 1.6 nM
SMILES: CCCOc1nsnc1C1=CCCN(C)C1.O=C(O)C(=O)O
Inhibition (Cavia porcellus [1]): 100%
IC30 (Cavia porcellus [2]): 90 nM
Inhibition (Oryctolagus cuniculus [4]): 25%

IC50 [7]: 146 nM
IC50 [8]: 170 nM
SMILES: CCCCCc1nsnc1C1=CCCN(C)C1.O=C(O)C(=O)O
Inhibition (Cavia porcellus [1]): 12%
Inhibition (Oryctolagus cuniculus [4]): 40%

IC50 [3]: 9 nM
IC50 [5]: 13 nM
SMILES: CCCC(C)COc1nsnc1C1=CCCN(C)C1.O=C(O)/C=C/C(=O)O (centres undefined)
Inhibition (Cavia porcellus [1]): 0%
IC30 (Cavia porcellus [2]): > 75000 nM
Inhibition (Oryctolagus cuniculus [4]): 32%

IC50 [3]: 40 nM
IC50 [5]: 30 nM
SMILES: CCCCCCCCOc1nsnc1C1=CCCN(C)C1.O=C(O)C(=O)O
Inhibition (Cavia porcellus [1]): 0%
IC30 (Cavia porcellus [2]): > 75000 nM
Inhibition (Oryctolagus cuniculus [4]): 0%

IC50 [3]: 148 nM
IC50 (Oryctolagus cuniculus [6]): 364 nM
IC50 [5]: 22 nM
SMILES: COc1nsnc1C1=CCCN(C)C1.O=C(O)C(=O)O
Inhibition (Cavia porcellus [1]): 50%
IC30 (Cavia porcellus [2]): 1100 nM
Inhibition (Oryctolagus cuniculus [4]): 47%

IC50 (Oryctolagus cuniculus [6]): 460 nM
SMILES: C[N+](C)(C)CCOC(N)=O.[Cl-] [CARBACHOL]
Inhibition (Cavia porcellus [1]): 100%
IC30 (Cavia porcellus [2]): 500 nM
Inhibition (Oryctolagus cuniculus [4]): 77%

IC50 [3]: 345 nM
IC50 [5]: 24 nM
SMILES: CCCCOc1nonc1C1=CCCN(C)C1
Inhibition (Cavia porcellus [1]): 0%
IC30 (Cavia porcellus [2]): > 70000 nM
Inhibition (Oryctolagus cuniculus [4]): 12%

IC50 [3]: 8.4 nM
IC50 (Oryctolagus cuniculus [6]): 47 nM
IC50 [5]: 10 nM
SMILES: CCC(C)CCOc1nsnc1C1=CCCN(C)C1.O=C(O)/C=C/C(=O)O (centres undefined)
Inhibition (Cavia porcellus [1]): 0%
IC30 (Cavia porcellus [2]): > 75000 nM
Inhibition (Oryctolagus cuniculus [4]): 65%

IC50 [3]: 9.7 nM
IC50 (Oryctolagus cuniculus [6]): 0.006 nM
IC50 [5]: 8 nM
SMILES: CC(C)CCCOc1nsnc1C1=CCCN(C)C1.O=C(O)/C=C\C(=O)O
Inhibition (Cavia porcellus [1]): 73%
IC30 (Cavia porcellus [2]): 7300 nM
Inhibition (Oryctolagus cuniculus [4]): 86%

IC50 [3]: 277 nM
IC50 (Oryctolagus cuniculus [6]): 10000 nM
IC50 [5]: 84 nM
SMILES: CCCCCCOc1nonc1C1=CCCN(C)C1
Inhibition (Cavia porcellus [1]): 0%
IC30 (Cavia porcellus [2]): > 70000 nM
Inhibition (Oryctolagus cuniculus [4]): 47%
